This is a sample that favours compounds with a hit; in the whole collection about 1.7% have one here.
STEP inh: inhibitors of human striatal-enriched phosphatase STEP; 360,000 tested, 0.25% active; P54829; recombinant STEP, OMFP fluorogenic substrate, fluorescence; inhibition, % at 20 µM;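 active means inhibition at 20 µM, scaled per plate between control wells, above about 37%, limit read from the data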;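 further: 0% = DMSO with enzyme and substrate and 100% = substrate only without enzyme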
Target sequence (P54829 whole entry, looked up): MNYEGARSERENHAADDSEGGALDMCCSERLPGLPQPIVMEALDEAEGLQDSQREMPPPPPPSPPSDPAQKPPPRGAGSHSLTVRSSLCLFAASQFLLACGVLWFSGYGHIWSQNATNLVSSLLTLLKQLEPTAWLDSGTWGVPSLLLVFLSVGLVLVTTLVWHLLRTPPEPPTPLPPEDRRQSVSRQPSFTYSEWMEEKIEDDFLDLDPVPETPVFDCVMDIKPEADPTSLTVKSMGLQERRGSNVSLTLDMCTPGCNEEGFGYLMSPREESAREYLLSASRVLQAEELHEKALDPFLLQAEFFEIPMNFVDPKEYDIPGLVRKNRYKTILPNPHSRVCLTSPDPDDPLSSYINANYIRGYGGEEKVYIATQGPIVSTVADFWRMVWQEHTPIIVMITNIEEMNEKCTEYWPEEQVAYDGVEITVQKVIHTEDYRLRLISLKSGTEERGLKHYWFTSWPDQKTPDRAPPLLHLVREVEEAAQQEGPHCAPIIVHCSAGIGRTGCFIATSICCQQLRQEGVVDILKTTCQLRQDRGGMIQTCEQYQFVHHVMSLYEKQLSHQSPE
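Also added – OMFP at 25 µM · Test system – STEP tyrosine phosphatase · Technique – FITC-channel fluorescence of OMFP product · Schedule – 20 min at room temperature, dark · Evaluation – control-normalized % inhibition with plate pattern correction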
LMPTP inh: LMPTP (human) inhibition | AID 651560 | recombinant LMPTP-A, OMFP fluorogenic substrate, fluorescence intensity | inhibition, % at 20 µM | 360,000 tested, 0.22% active | P24666;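 active means compounds that cut the enzyme signal by at least half of the control window in the single-dose screen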;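 further: plate controls were DMSO wells with enzyme plus substrate for no effect and substrate without enzyme for full effect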
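Test system – LMPTP-A enzyme · Amount – LMPTP-A at 0.625 nM final in the reaction · Buffer or medium – Bis-Tris pH 6.0, DTT, detergent · Reagent – OMFP 400 µM · Doses – single 20 µM dose · Schedule – reaction 50 min, room temperature, dark · Detection – fluorescence intensity of OMFP turnover product · Evaluation – percent inhibition versus substrate-only and uninhibited controls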
Scp1 inh: blocks human Scp-1 phosphatase activity | Q9GZU7 | inhibition, % at 20 µM | Recombinant Scp1, phosphopeptide, malachite green phosphate absorbance | AID 493091 | 340,000 tested, 0.88% active;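 active means inhibition above about 50% at 20 µM, limit read from the data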;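 further: plate controls were DMSO wells with enzyme for no effect and wells lacking enzyme for full effect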
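Test system: SCP-1 catalytic domain; Buffer or medium: Acidic Tris acetate buffer with magnesium and detergent; Also added: Phosphorylated 17-residue peptide substrate; Compound: single 20 µM dose, 1% DMSO; Schedule: enzyme reaction 45 min at room temperature, colour 5 min, stabilisation 30 min; Signal: Phosphate-binding colour reagent, absorbance read at 630 nm.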
SUMO1 PPI mod: modulators of human SUMO1-mediated protein-protein interactions; AID 602429; P63165; SUMO1 binding to a labelled peptide, TR-FRET, 1 h; 360,000 tested, 0.33% active; inhibition, % at 20 µM; in the data active means inhibition above about 37%
DNMT1 block: blocks human DNA methyltransferase DNMT1; DNMT1 molecular beacon, Hinp1I cleavage, fluorescence; inhibition (reported as % activation of signal), % at 10 µM; 360,000 tested, 0.83% active; in the data active means inhibition above about 50%
Scp-1 conf: Scp-1 (human) inhibition, single-dose confirmed | shares compounds with Scp1 inh | recombinant SCP-1 catalytic domain, phosphate release, malachite green absorbance | inhibition, % at 20 µM | 2,500 tested, 61% active;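 further: plate controls were DMSO with enzyme for no effect and buffer wells lacking enzyme for full effect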
MG interference: colorimetric interference in Scp-1 counter-screen. AID 540313. shares compounds with Scp1 inh. Colorimetric interference counterscreen, malachite green absorbance 630 nm. apparent inhibition (interference), % at 20 µM. 2,500 tested, under 10 active;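 further: compounds added after enzyme reaction finished so only phosphate colour detection is probed; plate controls were DMSO wells with completed Scp-1 reaction for no effect and substrate wells lacking enzyme for full effect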
Scp1 DSF: Scp-1 (human) binding by thermal shift | shares compounds with Scp1 inh | Recombinant SCP1, Sypro Orange thermal shift Tm | thermal shift relative to vanadate control, % at 40 µM | 1,500 tested, 25% active | AID 540329;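 active means substances whose mean melting-temperature shift, as a percentage of the reference inhibitor's shift, reaches about 5.3%, limit read from the data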;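 further: 0% = Tm of DMSO wells and 100% = Tm with sodium orthovanadate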
Active calls of the source: *; . = no result shown.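 How the source made its calls, unless noted: active means inhibition of at least 30% at 20 µM; inactive means the rest.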

SMILES	STEP inh	LMPTP inh	Scp1 inh	SUMO1 PPI mod	DNMT1 block	Scp-1 conf	MG interference	Scp1 DSF
Cc1ccc(S(=O)(=O)N2CCCCC2)cc1C(=O)Nc1cccnc1	2	-1	53*	10	22	51*	-13	-13
CCOc1ccccc1-c1nc(-c2cc3ccc(C)cc3[nH]c2=O)no1	33	3	57*	0	4	39*	-4	-4
CCN1C(=NCCOC)N[C@@H](c2cccc(C(F)(F)F)c2)C(C(=O)OC)=C1C	2	-2	56*	-2	2	5	-9	.
CC1=NC(C(F)(F)F)(C(F)(F)F)C(C#N)=C(C)N1	-3	-1	56*	0	1	-8	-5	.
O=C(N/N=C/c1ccncc1)c1ccc(NC(=O)c2ccc(Cl)cc2)cc1	21	11	64*	-1	1	26	-10	.
CCN(c1ccccc1)S(=O)(=O)c1ccc2[nH]cc(C(=O)N3CCOCC3)c(=O)c2c1	13	0	52*	-2	14	40*	-4	-5
Cn1ncc(C#N)c1/N=C/N(Cc1ccccc1)Cc1ccccc1	1	2	73*	2	-2	-20	-17	.
CC(NC(=O)OCc1ccccc1)c1ccccc1 (stereo unspecified)	0	0	-11	-4	-1	.	.	.
O=C(N/N=C/c1ccc([N+](=O)[O-])cc1)c1cccs1	26	5	60*	-14	-1	53*	-20	4
COc1cccc(OCCOc2ccc(/C=C3/SC(=S)NC3=O)cc2)c1	8	1	56*	-9	42	1	-15	.
Cc1cccn2c(=O)nc(SCC(=O)Nc3ccc4c(c3)OCCO4)nc12	-1	2	2	-2	0	.	.	.
COc1ccc(Br)cc1C(=O)N/N=C/c1ccc([N+](=O)[O-])cc1	21	43	99*	-1	15	33*	-7	2
O=C(N/N=C/c1ccc(OC(=O)c2ccco2)cc1)c1ccncc1	1	-1	-2	4	2	.	.	.
Cc1ccc(C(=O)NCC(c2ccc(F)cc2)N2CCOCC2)cc1S(=O)(=O)N1CCOCC1 (stereo unspecified)	2	-1	4	-5	5	.	.	.
CC1CC2C3CCC4=CC(=O)CCC4(C)C3CCC2(C)C1(O)C(=O)CO (stereo unspecified)	-3	-1	59*	-6	12	-23	-19	.
O=C(Cc1cccs1)Nc1nc2c(ccc3ccccc32)s1	0	4	-18	-2	-12	.	.	.
CCOc1ccc(NC(=S)NC(=O)/C=C/c2ccco2)cc1	3	-1	-5	-10	-4	.	.	.
Fc1ccc(CSc2nc3ncc(Br)cc3[nH]2)cc1	-3	24	59*	1	10	70*	-8	-14
Cc1ccc(Oc2ccc(OCC(=O)NC3CCS(=O)(=O)C3)cc2)cc1 (stereo unspecified)	-2	0	-5	-3	0	.	.	.
CCOC(=O)C1CCCN(C(=O)c2ccc(Cn3c(=S)[nH]c4cc(C(=O)OC)ccc4c3=O)cc2)C1 (stereo unspecified)	4	1	60*	2	4	31*	-16	-2
C[C@]12CC[C@H](O)C[C@@H]1CC[C@@H]1[C@@H]2CC[C@@]2(C)[C@H]1CCC(=O)[C@]21CCCO1	2	0	82*	1	3	-19	-16	.
COc1cc(Cl)c(C)cc1NC(=O)CSc1sc2c(O)cc(=O)[nH]c2c1C#N	16	35	65*	23	44	76*	0	13*
O=C(CCCCn1c(=S)[nH]c2ccsc2c1=O)NCc1ccc2c(c1)OCO2	12	17	59*	15	-2	-18	-25	.
